Compound activity from PubChem BioAssay.
An excerpt weighted towards active compounds, which were near 0.94% of everything screened.
aDG glyco up – activators of alpha-DG glycosylation, primary screen, uHTS, Pro5-aDG cells, AlphaScreen; AID 624168, 2012; actives 0.22% (n = 360,000); activation, % at 10 µM; alpha-DG glycosylation AlphaScreen (IIH6); 0% Pro5, 100% B10-LARGE cell signal;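 active = activation of at least 8% versus controls, or a plate z-score of at least 8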;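 note: Pro5 are CHO cells carrying HIG-tagged alpha-DG that lacks glycosylation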
Fh CTSL1 inh – Fasciola hepatica cathepsin L1 inhibitors, primary screen, counter-screen for PFM18AAP inhibitor project, biochemical, QFRET, fluorogenic peptide substrate; recombinant F. hepatica cathepsin L1, Z-Leu-Arg-MCA fluorescence; inhibition, % at 5.96 µM; actives 0.49% (n = 300,000); AID 1906, 2009;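 active = inhibition above the mean of all tested compounds plus 3 SD, set per screening campaign, cut at about 17% in these data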;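 note: 0% = plate median of test compound wells and 100% = 1 µM Z-Phe-Ala-diazomethylketone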
UCH37 inh – inhibitors of human UCH37 deubiquitinase, primary screen, biochemical, Ub-AMC cleavage, fluorescence | Ubiquitin carboxyl-terminal hydrolase isozyme L5 (Homo sapiens), Q9Y5K5 | purified proteasome/UCH37 | inhibition, % (concentration not given with the values) | actives 0.33% (n = 330,000) | AID 588478, 2011;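 active = mean inhibition over replicate wells above about 20%, limit read from the data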;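 note: 0% = compound-free wells with enzyme and 100% = wells lacking proteasome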
Target sequence (Q9Y5K5 whole entry, looked up): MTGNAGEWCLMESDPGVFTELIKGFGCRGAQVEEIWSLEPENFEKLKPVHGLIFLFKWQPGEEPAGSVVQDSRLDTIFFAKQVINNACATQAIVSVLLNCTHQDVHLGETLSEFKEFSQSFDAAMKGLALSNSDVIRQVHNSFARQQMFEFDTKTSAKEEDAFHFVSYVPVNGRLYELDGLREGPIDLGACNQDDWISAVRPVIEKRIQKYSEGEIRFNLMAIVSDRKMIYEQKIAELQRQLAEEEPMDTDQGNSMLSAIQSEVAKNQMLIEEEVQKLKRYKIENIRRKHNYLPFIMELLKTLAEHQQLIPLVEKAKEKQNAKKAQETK
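system = Proteasome-associated human UCH37 deubiquitinase | amount = 0.15 nM proteasome as dispensed | medium = pH 7.4 Tris-HCl (50 mM) with ovalbumin, ATP-MgCl2, DTT | incubation = 30 min preincubation with enzyme, 25 min cleavage at room temperature | detection = AMC fluorescence 355/460 nm | read-out basis = percent inhibition | controls = no-proteasome and no-compound wells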
PKA-R1A act – activators of PKA-R1A holoenzyme, primary screen, biochemical, fluorescence polarization, Cy5-IP20, bovine R1A, mouse PKAc; PKA-R1A dissociation; scaled: DMSO 0%, 113 µM cGMP 100%; activation, % at 11.4 µM; actives 0.083% (n = 340,000); cAMP-dependent protein kinase type I-alpha regulatory subunit (Bos taurus) + …;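 active = percent activation above the mean of all tested compounds plus 3 SD, cut at about 19% in these data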;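 note: higher means more PKAc released from R1A so a rise in polarization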
PKA-R2B activ – activators of PKA-R2B holoenzyme, primary screen, biochemical, fluorescence polarization, Cy5-IP20, human; cAMP-dependent protein kinase catalytic subunit beta (Homo sapiens) + cAMP-dependent …; PKA-R2B holoenzyme dissociation; R2B truncated from residue 108, S112A mutant; 0% DMSO only, 100% 113 µM cGMP; activation, % at 11.4 µM; actives 0.079% (n = 340,000); AID 504700, 2011;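 active = activation above a cutoff set at the mean over all compounds plus 3 SD, cut at about 18% in these data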;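 note: higher means more holoenzyme dissociation and a rise in polarization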
R1A FP artifact – FP signal interference without PKA proteins, confirmation, artefact control for PKA-R1A activator project, biochemical, fluorescence polarization, triplicate | AID 504799, 2011 | Cy5-IP20 peptide alone, fluorescence polarization artifact counterscreen | shares compounds with PKA-R1A act | actives 7% (n = 280) | activation, % at 11.4 µM;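 active = mean activation over triplicate runs exceeds the adjusted cutoff derived for the parent primary screen, cut at about 19% in these data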;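 note: no PKA protein present so any polarization rise reflects compound interference; 0% = tracer peptide mix alone and 100% = mix with added PKA catalytic subunit; higher means stronger polarization artifact and likely false positive in parent screen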
PKA-R1A confirm – activators of PKA-R1A holoenzyme, confirmation, biochemical, fluorescence polarization, Cy5-IP20, triplicate; activation, % at 11.4 µM; PKA-R1A holoenzyme dissociation; shares compounds with PKA-R1A act; actives 9% (n = 280); AID 504800, 2011;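 active = mean activation over replicate wells exceeds the adjusted hit threshold taken from the earlier primary screen, cut at about 20% in these data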;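 note: 0% = holoenzyme mix with DMSO only and 100% = cGMP-activated control wells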
* hit, by the source's call; nt = no result shown.

SMILES	aDG glyco up	Fh CTSL1 inh	UCH37 inh	PKA-R1A act	PKA-R2B activ	R1A FP artifact	PKA-R1A confirm
COc1ccc(C=NNC(=O)c2cccnc2)cc1O	nt	nt	9	nt	nt	nt	nt
CCOc1ccccc1C=Nn1c(C)nc2ccccc2c1=O	nt	nt	1	nt	nt	nt	nt
COCC(=O)Nc1c(C(=O)Nc2ccc3c(c2)OCO3)oc2ccccc12	0	1	-2	-1	-7	nt	nt
O=C(COc1ccccc1)NCC(=O)NN=Cc1ccc(Br)cc1	nt	nt	5	nt	nt	nt	nt
CC(C)C(=O)NNC(=O)c1cc2sccc2s1	0	-4	1	23*	-2	-1	2
CC(NC(=O)C1CCCC1)C1CC2CCC1C2 (centres undefined)	0	-2	-23	20*	-3	2	0
Cc1cc2ccccn2c1C(=O)c1ccc(Cl)c([N+](=O)[O-])c1	0	6	2	20*	1	-2	-2
O=C1NCCc2c1[nH]c1ccc([N+](=O)[O-])cc21	0	-2	7	19*	9	3	5
COc1ccc2c(c1)cc(C(=O)NN=Cc1c(O)c(C(=O)O)cc3ccccc13)n2C	nt	nt	-3	nt	nt	nt	nt
Cc1ccc(C)c(NC(=O)CSc2c(C)n[nH]c2C)c1	0	-4	0	-9	0	nt	nt
COc1ccc(C=NNc2cc(C)nc3c(C)cccc23)cc1	nt	nt	-34	nt	nt	nt	nt
COc1cc(OC)cc(C(=O)NN=Cc2ccc(OC)c(COc3ccc(F)cc3)c2)c1	nt	nt	4	nt	nt	nt	nt
CN(C)c1ccc(NC(=NS(=O)(=O)c2cccs2)c2ccccc2)cc1	nt	nt	7	nt	nt	nt	nt
N#C/C(=C/c1ccco1)C(N)=S	0	3	11	19*	-3	2	3
Cn1nnc2cc(NC(=O)Nc3ccccc3F)ccc21	0	nt	nt	9	4	nt	nt
Cc1ccc(NC(=O)c2ccc(NN=Cc3cccc(O)c3)c([N+](=O)[O-])c2)cc1	nt	nt	9	nt	nt	nt	nt
CCCC1=C(C(=O)OCC)C(c2sccc2C)n2ncnc2N1 (centres undefined)	0	-3	1	19*	5	4	4
CC(C)[C@H](NS(=O)(=O)c1ccc2c(c1)OCCO2)C(=O)OCC(=O)Nc1ccccc1	0	-30	-1	19*	0	-1	1
CCOc1cc(C=NNC(=O)CN2CCCCC2)ccc1OCc1ccccc1	nt	nt	4	nt	nt	nt	nt
CC1=NN(c2ccccc2)C(c2ccco2)C1 (centres undefined)	0	nt	3	20*	-6	-1	2
Cc1nc(CCNS(=O)(=O)c2cccs2)cs1	0	3	2	20*	-5	6	0
CCC(O)(CC)C(=O)N(Nc1ccc(C)cc1)c1ccc(C)cc1	0	-1	2	21*	1	3	1
COc1ccc2nc(NC(=O)c3ccc(NC(=O)C4CCCO4)cc3)sc2c1 (centres undefined)	0	-7	-172	20*	5	0	-2
CC1=NNC(=O)C1CC(=O)NN=Cc1sccc1C (centres undefined)	nt	nt	3	nt	nt	nt	nt
Cc1cc(C(=O)COC(=O)c2ccc(CO)cc2)c(C)n1CC1COc2ccccc2O1 (centres undefined)	1	-3	2	19*	6	0	1
